Legend:
Type in all cases: functional
[1] = tested on: UO-31; experiment: Growth inhibition of human UO31 cells assessed as cell growth at 10^-6 M after 48 hrs by sulforhodamine B assay; conditions: UO-31, 48 h, read-out: Activity
[2] = tested on: SK-MEL-5; experiment: Growth inhibition of human SK-MEL-5 cells assessed as cell growth at 10^-8 M after 48 hrs by sulforhodamine B assay; conditions: SK-MEL-5, 48 h, read-out: Activity
[3] = tested on: NCI-H460; experiment: Growth inhibition of human NCI-H460 cells after 48 hrs by sulforhodamine B assay; conditions: NCI-H460, 48 h; for CC50: read-out: LC50 (the source's name)
Procedure, shortened: (§1)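 Adherent cells in RPMI 1640 with 5% FBS and 2 mM L-glutamine were plated at 5000–40,000 cells/well and grown 24 h. Five concentrations (0.01–100 µM, DMSO stock) were added for 48 h at 37 °C. Cells were fixed with cold TCA (10% final) and stained with SRB, read at 515 nm. GI50 came from log concentration–growth curves against time-zero and control plates.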

[4] = Growth inhibition of human Hs 578T cells assessed as cell growth at 10^-6 M after 48 hrs by sulforhodamine B assay; conditions: read-out: Activity
Procedure, shortened: (§2)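 Five-dose screen at NCI. Cells in RPMI 1640 with 5% FBS and 2 mM L-glutamine, seeded at 5000–40,000 cells/well and grown 24 h at 37 °C, 5% CO2 before dosing, with time-zero plates TCA-fixed. Drug diluted from DMSO stock to 0.01, 0.1, 1, 10 and 100 µM final, 48 h. Cells fixed with cold TCA (10% final), stained with 0.4% SRB and read at 515 nm. Percent growth from Tz, control and test absorbances; GI50, TGI and LC50 from dose-response curves.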

[5] = tested on: HCT-116; experiment: Growth inhibition of human HCT116 cells assessed as cell growth at 10^-8 M after 48 hrs by sulforhodamine B assay; conditions: HCT-116, 48 h, read-out: Activity; procedure, shortened: as §2
[6] = tested on: UO-31; experiment: Growth inhibition of human UO31 cells assessed as cell growth at 10^-4 M after 48 hrs by sulforhodamine B assay; conditions: UO-31, 48 h, read-out: Activity
[7] = tested on: SW-620; experiment: Growth inhibition of human SW620 cells assessed as cell growth at 10^-6 M after 48 hrs by sulforhodamine B assay; conditions: SW-620, 48 h, read-out: Activity
[8] = tested on: UACC-62; experiment: Growth inhibition of human UACC62 cells assessed as cell growth at 10^-7 M after 48 hrs by sulforhodamine B assay; conditions: UACC-62, 48 h, read-out: Activity
[9] = tested on: HT-29; experiment: Growth inhibition of human HT-29 cells assessed as cell growth at 10^-6 M after 48 hrs by sulforhodamine B assay; conditions: HT-29, 48 h, read-out: Activity; procedure, shortened: as §2
[10] = tested on: OVCAR-4; experiment: Growth inhibition of human OVCAR4 cells assessed as cell growth at 10^-5 M after 48 hrs by sulforhodamine B assay; conditions: OVCAR-4, 48 h, read-out: Activity
[11] = tested on: NCI-H522; experiment: Growth inhibition of human NCI-H522 cells assessed as cell growth at 10^-8 M after 48 hrs by sulforhodamine B assay; conditions: NCI-H522, 48 h, read-out: Activity
[12] = tested on: SF-268; experiment: Growth inhibition of human SF268 cells assessed as cell growth at 10^-6 M after 48 hrs by sulforhodamine B assay; conditions: SF-268, 48 h, read-out: Activity
[13] = tested on: SF-295; experiment: Growth inhibition of human SF295 cells assessed as cell growth at 10^-7 M after 48 hrs by sulforhodamine B assay; conditions: SF-295, 48 h, read-out: Activity
[14] = tested on: SK-OV-3; experiment: Growth inhibition of human SKOV3 cells assessed as cell growth at 10^-4 M after 48 hrs by sulforhodamine B assay; conditions: SK-OV-3, 48 h, read-out: Activity
[15] = tested on: UO-31; experiment: Growth inhibition of human UO31 cells assessed as cell growth at 10^-5 M after 48 hrs by sulforhodamine B assay; conditions: UO-31, 48 h, read-out: Activity
[16] = tested on: SW-620; experiment: Growth inhibition of human SW620 cells assessed as cell growth at 10^-4 M after 48 hrs by sulforhodamine B assay; conditions: SW-620, 48 h, read-out: Activity
[17] = tested on: OVCAR-3; experiment: Growth inhibition of human OVCAR3 cells assessed as cell growth at 10^-8 M after 48 hrs by sulforhodamine B assay; conditions: OVCAR-3, 48 h, read-out: Activity
[18] = tested on: SK-MEL-5; experiment: Growth inhibition of human SK-MEL-5 cells assessed as cell growth at 10^-4 M after 48 hrs by sulforhodamine B assay; conditions: SK-MEL-5, 48 h, read-out: Activity
[19] = tested on: SNB-19; experiment: Growth inhibition of human SNB19 cells assessed as cell growth at 10^-5 M after 48 hrs by sulforhodamine B assay; conditions: SNB-19, 48 h, read-out: Activity
[20] = tested on: NCI-H460; experiment: Growth inhibition of human NCI-H460 cells assessed as cell growth at 10^-6 M after 48 hrs by sulforhodamine B assay; conditions: NCI-H460, 48 h, read-out: Activity
[21] = tested on: NCI-H23; experiment: Growth inhibition of human NCI-H23 cells assessed as cell growth at 10^-6 M after 48 hrs by sulforhodamine B assay; conditions: NCI-H23, 48 h, read-out: Activity
[22] = tested on: K562; experiment: Growth inhibition of human K562 cells assessed as cell growth at 10^-4 M after 48 hrs by sulforhodamine B assay; conditions: K562, 48 h, read-out: Activity
[23] = tested on: SK-MEL-28; experiment: Growth inhibition of human SK-MEL-28 cells assessed as cell growth at 10^-5 M after 48 hrs by sulforhodamine B assay; conditions: SK-MEL-28, 48 h, read-out: Activity
[24] = Growth inhibition of human NCI-ADR-RES cells after 48 hrs by sulforhodamine B assay; conditions: for CC50: read-out: LC50 (the source's name); procedure, shortened: as §1
[25] = tested on: BT-549; experiment: Growth inhibition of human BT549 cells assessed as cell growth at 10^-5 M after 48 hrs by sulforhodamine B assay; conditions: BT-549, 48 h, read-out: Activity
Procedure, shortened: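 Five-dose NCI-60 run (0.01, 0.1, 1, 10 and 100 µM, as 10-fold dilutions from a DMSO stock made at 400× the top final level). Cells were grown in RPMI 1640 with 5% FBS and 2 mM glutamine and plated for 24 h. They were then exposed for 48 h at 37 °C and 5% CO2. TCA fixation was followed by SRB staining with A515 read-out. Percent growth was taken relative to time-zero and control plates.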

[26] = tested on: HCT-116; experiment: Growth inhibition of human HCT116 cells assessed as cell growth at 10^-6 M after 48 hrs by sulforhodamine B assay; conditions: HCT-116, 48 h, read-out: Activity; procedure, shortened: as §2
[27] = tested on: M14; experiment: Growth inhibition of human M14 cells assessed as cell growth at 10^-4 M after 48 hrs by sulforhodamine B assay; conditions: M14, 48 h, read-out: Activity
[28] = tested on: SF-295; experiment: Growth inhibition of human SF295 cells assessed as cell growth at 10^-4 M after 48 hrs by sulforhodamine B assay; conditions: SF-295, 48 h, read-out: Activity
[29] = tested on: U-251; experiment: Growth inhibition of human U251 cells assessed as cell growth at 10^-4 M after 48 hrs by sulforhodamine B assay; conditions: U-251, 48 h, read-out: Activity
[30] = tested on: M14; experiment: Growth inhibition of human M14 cells after 48 hrs by sulforhodamine B assay; conditions: M14, 48 h, read-out: LC50 (the source's name); procedure, shortened: as §1
[31] = tested on: OVCAR-3; experiment: Growth inhibition of human OVCAR3 cells assessed as cell growth at 10^-4 M after 48 hrs by sulforhodamine B assay; conditions: OVCAR-3, 48 h, read-out: Activity

Row | Structure (SMILES) | growth at 1 µM [1] [%] | growth at 0.01 µM [2] [%] | CC50 [3] [µM] | growth at 1 µM [4] [%] | growth at 0.01 µM [5] [%] | growth at 100 µM [6] [%] | growth at 1 µM [7] [%] | growth at 0.1 µM [8] [%] | growth at 1 µM [9] [%] | growth at 10 µM [10] [%] | growth at 0.01 µM [11] [%] | growth at 1 µM [12] [%] | growth at 0.1 µM [13] [%] | growth at 100 µM [14] [%] | growth at 10 µM [15] [%] | growth at 100 µM [16] [%] | growth at 0.01 µM [17] [%] | growth at 100 µM [18] [%] | growth at 10 µM [19] [%] | growth at 1 µM [20] [%] | further results
1 | O=S(=O)(Nc1ccccn1)c1ccc2nc(-c3ccccc3)c(-c3ccccc3)nc2c1 | 85 | 95 | > 100 | 65 | 97 | 59 | 87 | 92 | 79 | 10 | 89 | 99 | 91 | 37 | -5 | 59 | 92 | 41 | 17 | 94 | TGI [3]: > 100 µM; growth at 1 µM [21]: 79%; growth at 100 µM [22]: 48%; growth at 10 µM [23]: 19%; CC50 [24]: > 100 µM; growth at 10 µM [25]: -34%; growth at 1 µM [26]: 75%; growth at 100 µM [27]: 69%; growth at 100 µM [28]: 40%; growth at 100 µM [29]: 47%; CC50 [30]: > 100 µM; growth at 100 µM [31]: 45%
2 | O=S(=O)(Nc1ccc(Cl)cc1)c1ccc2nc(-c3ccccc3)c(-c3ccccc3)nc2c1 | 90 | 95 | > 100 | 76 | 96 | 75 | 88 | 87 | 85 | 12 | 93 | 93 | 90 | 65 | 6 | 70 | 100 | 52 | 17 | 94 | growth at 1 µM [21]: 85%; growth at 100 µM [22]: 58%; growth at 10 µM [23]: 21%; TGI [24]: > 100 µM; CC50 [24]: > 100 µM; growth at 10 µM [25]: -20%; growth at 1 µM [26]: 80%; growth at 100 µM [27]: 77%; growth at 100 µM [28]: 77%; growth at 100 µM [29]: 75%; CC50 [30]: > 100 µM; growth at 100 µM [31]: 65%

From ChEMBL document CHEMBL2407075, “Sulphonamido-quinoxalines: search for anticancer agent” (Eur J Med Chem, 2013)
